Screens (PubChem)
PLAP act: PLAP enzyme activators, biochemical, luminescence, HTS; hit rate 1.2% among 96,000; Alkaline phosphatase, placental type (Homo sapiens), P05187; activation fold at 20 µM; purified PLAP enzyme, luminescent substrate read-out; stronger effect = higher value; in the data active = activation fold above about 2
Rev-RRE block: HIV-1 Rev-RRE binding inhibitors, primary screen, biochemical, FRET, protein-RNA interaction | Rev peptide-RRE RNA binding | inhibition, % at 8 µM | hit rate 0.79% among 97,000 | AID 704, 2007;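 active = inhibition above the screen-wide mean plus 3 SD, cut at about 35% in these data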
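Test system: labelled RRE RNA duplex and labelled Rev peptide. Times: 5 min compound–RNA preincubation, then 15 min with peptide, 25 °C. Doses: single-dose 8 µM. Measured by: FRET, excitation 480 nm, emission 540 nm donor and 671 nm acceptor. Measure: % inhibition of FRET ratio versus controls.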
PLK1 inh: human PLK1 kinase inhibitors, primary screen, biochemical, TR-FRET. Serine/threonine-protein kinase PLK1 (Homo sapiens), P53350. recombinant PLK1 kinase, TR-FRET peptide phosphorylation. inhibition, % at 10 µM. hit rate 0.53% among 97,000. AID 619, 2007;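 active = inhibition of 50% or more in the single-concentration screen; inactive = inhibition below 50%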
LYP act: LYP phosphatase activators, primary screen, biochemical, DiFMUP fluorescence, 2 µM | Tyrosine-protein phosphatase non-receptor type 22 (Homo sapiens), Q9Y2R2 | activation, % at 2 µM | hit rate 0.11% among 96,000 | recombinant LYP; 0 = plate median, 100 = signal doubled;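 active = activation at 2 µM above a set limit, the mean plus 5 SD, cut at about 37% in these data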
Target sequence (Q9Y2R2 whole entry, looked up): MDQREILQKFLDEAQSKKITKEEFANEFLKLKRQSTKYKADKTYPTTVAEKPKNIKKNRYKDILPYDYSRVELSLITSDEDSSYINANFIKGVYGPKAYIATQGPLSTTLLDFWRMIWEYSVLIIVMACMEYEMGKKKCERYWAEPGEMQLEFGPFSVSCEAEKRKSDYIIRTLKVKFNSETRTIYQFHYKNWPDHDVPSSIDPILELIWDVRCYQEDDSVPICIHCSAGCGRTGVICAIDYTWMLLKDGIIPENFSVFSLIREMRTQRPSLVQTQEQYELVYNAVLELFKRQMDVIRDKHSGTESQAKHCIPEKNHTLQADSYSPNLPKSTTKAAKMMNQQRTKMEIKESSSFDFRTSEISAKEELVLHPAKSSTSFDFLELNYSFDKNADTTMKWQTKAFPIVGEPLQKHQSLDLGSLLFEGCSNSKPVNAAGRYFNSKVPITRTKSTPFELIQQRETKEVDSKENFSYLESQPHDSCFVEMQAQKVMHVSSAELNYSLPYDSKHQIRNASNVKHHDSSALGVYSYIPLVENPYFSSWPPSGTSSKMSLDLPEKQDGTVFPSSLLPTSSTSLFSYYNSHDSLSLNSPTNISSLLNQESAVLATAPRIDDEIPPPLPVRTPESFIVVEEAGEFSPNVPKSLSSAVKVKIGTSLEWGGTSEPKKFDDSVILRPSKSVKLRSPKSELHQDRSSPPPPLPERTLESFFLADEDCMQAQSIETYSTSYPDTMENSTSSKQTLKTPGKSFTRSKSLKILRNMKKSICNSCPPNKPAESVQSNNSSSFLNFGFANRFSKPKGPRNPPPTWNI
Plk1 PBD FP: Plk1 polo box domain binding inhibitors, primary screen, biochemical, fluorescence polarization; Serine/threonine-protein kinase PLK1 (Homo sapiens), P53350; Plk1 PBD phosphopeptide binding; inhibition, %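 (tested at about 20 µM)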; hit rate 0.13% among 97,000; AID 693, 2007; in the data active = inhibition above about 34%, passing the limit was not always enough
LYP inh 2: PTPN22 phosphatase inhibitors, primary screen, biochemical, DiFMUP fluorescence, 2 µM; Tyrosine-protein phosphatase non-receptor type 22 (Homo sapiens), Q9Y2R2; recombinant LYP catalytic domain; inhibition, % at 2 µM; hit rate 0.21% among 96,000; AID 640, 2007;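 active = inhibition at 2 µM at or above a set limit, the screen mean plus 3 SD, cut at about 24% in these data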
Numbers stand for hits; 0 = inactive; - = no result shown; [ ] = dose if it differs, or a comment. Most compounds without a hit are left out; they make up all but 2.7% or so of the library.

SMILES	PLAP act	Rev-RRE block	PLK1 inh	LYP act	Plk1 PBD FP	LYP inh 2
CC1CCc2c(C(=O)Nc3nccs3)csc2C1 (stereo not given)	0	0	0	0	0	65
Cc1ccc(NS(=O)(=O)c2ccc(CCC(=O)NCCO)cc2)cc1	0	0	0	0	0	0
C=CCOc1cccc(C2C(C(=O)c3ccco3)=C(O)C(=O)N2CCN(CC)CC)c1 (stereo not given)	0	0	52	0	0	0
N#C/C(=C\c1cc(Cl)cc(Cl)c1O)C(=O)NC1CCCCC1	0	45	0	0	0	0
CCO/C=N/c1c(C#N)c(CC#N)nn1-c1ccccc1	0	0	0	0	0	0
C=CCOc1cccc(C2C(C(=O)c3ccc(C)o3)=C(O)C(=O)N2c2nccs2)c1 (stereo not given)	0	78	0	0	0	0
COc1ccc(C2C=C(c3cccs3)Nc3nc(CCCO)nn32)cc1 (stereo not given)	0	129[fluorescence artefact?]	0	0	0	0
CCOc1ccc(C2C(C(=O)c3ccco3)=C(O)C(=O)N2CCN(C)C)cc1 (stereo not given)	0	0	0	0	0	0
Nc1c(C(=O)NCc2ccco2)sc2nc(N3CCOCC3)c3c(c12)CCCC3	0	0	0	0	0	0
O=C(Oc1c(CN2CCOCC2)cc(Cl)c2cccnc12)c1ccc(F)cc1	2	0	0	0	0	0
CCOC(=O)N1CCN(C(=O)CSCc2nc(-c3ccccc3C)oc2C)CC1	0	0	0	0	0	0
O=C(Oc1ccc(Cl)c2cccnc12)N1CCOCC1	0	0	0	0	0	0
COc1ccc2[nH]c(=S)[nH]c2c1	2.6	0	0	0	0	0
Cc1cc(C)nc(SCC(=O)Nc2ccc(S(=O)(=O)N3CCCCC3)cc2)n1	2.1	0	0	0	0	0
C=CCn1c2ccccc2n2nc(C)c(=O)nc12	-	0	0	0	0	0
Cc1cc2ccccn2c1C(=O)c1nc(N2CCOCC2)ncc1Cl	0	0	0	0	0	0
CCc1ccc(OCC(=O)NCc2ccco2)c(Br)c1	0	0	0	0	0	0
Cc1cccc(Cn2cc(/C=C/[N+](=O)[O-])c3ccccc32)c1	0	0	0	0	0	0
CCS(=O)(=O)N1CCC(C(=O)NCc2ccc(F)cc2)CC1	0	0	0	0	0	0
Cc1cc2c(ncn2Cc2ccccc2)c(NS(C)(=O)=O)c1C	0	0	0	0	0	0
CCOC(=O)C1CCN(C(=O)CN(c2ccc(OC)cc2)S(=O)(=O)c2c(C)noc2C)CC1	0	0	0	0	0	0
O=C(CC1Nc2ccccc2NC1=O)c1ccccc1 (stereo not given)	0	73	0	0	0	0
CCOC(=O)c1cccc(C(=O)OCC)n1	0	0	0	0	0	0
Cc1cccc(NC(=O)CSc2nnc(-c3ccc(S(=O)(=O)N4CCCC4)cc3)o2)c1	2.1	0	0	0	0	0
COc1ccc(C2C(C(=O)Nc3ccccc3)=C(C)Nc3nc(CCCO)nn32)cc1 (stereo not given)	0	0	0	0	0	0
SMILES	PLAP act	Rev-RRE block	PLK1 inh	LYP act	Plk1 PBD FP	LYP inh 2
N#Cc1c(Sc2ncc(C(F)(F)F)cc2Cl)nsc1C/C=N\OCc1ccccc1Br	0	69	0	0	0	0
CCN1CCN(CCNC(=O)C2CCCN(Cc3nc(-c4cccc(Cl)c4)oc3C)C2)CC1 (stereo not given)	0	0	57	-	0	-
O=C(NNC(=S)Nc1ccccc1)c1ccncc1	2	0	0	0	0	0
Clc1ccccc1-c1nc(-c2cccnc2)no1	0	0	0	0	0	0
COc1cc(/C=N\Nc2ccc([N+](=O)[O-])cc2)ccc1OCC(=O)Nc1ccc(C)c(C)c1	0	76[fluorescence artefact?]	0	0	0	0
CN(C)C(/C=C/Nc1ccc(F)cc1)=C(C#N)C#N	0	0	0	-	0	-
O=C(NCCc1c[nH]c2ccccc12)c1cc(S(=O)(=O)N2CCCCC2)ccc1N1CCOCC1	0	0	0	0	0	0
CC(C)(Oc1ccc(Cl)cc1)C(=O)N/N=C/c1cn[nH]c1-c1ccccc1	2.8	0	0	0	0	0
O=C(CSc1nc(-c2ccccc2)cc(=O)[nH]1)Nc1ccccn1	0	0	0	0	0	0
